This assay addresses Apelin receptor (Homo sapiens) (UniProt P35414). Kind of assay: APJ receptor antagonists, beta-arrestin recruitment, SAR follow-up, cell-based, CHO-K1 AGTRL-1, PathHunter luminescence, set 5 (AID 504436). The following applies: antagonist. In outline:
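Incubation – overnight seeding, 90 min exposure at 25 °C, 60 min detection · Assay system – CHO-K1 cells with ProLink-tagged APJ and EA-fused beta-arrestin · Reagent – Apelin-13, 10 nM final · Dosing – test compounds as a dose-response series · Measured by – enzyme-fragment complementation luminescence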
(Arrestin recruitment assays detect the binding of arrestin to an activated receptor.)

The values below come from PubChem BioAssay AID504436 (Sanford-Burnham Center for Chemical Genomics, 2011).

Active and inactive are the calls of the source.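 The calls were made as follows: active = mean IC50 below 20 µM in the confirmatory beta-arrestin antagonist test; inactive = the rest.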

Sequence of Apelin receptor (Homo sapiens) (P35414 whole entry, looked up, the tested form may be a part): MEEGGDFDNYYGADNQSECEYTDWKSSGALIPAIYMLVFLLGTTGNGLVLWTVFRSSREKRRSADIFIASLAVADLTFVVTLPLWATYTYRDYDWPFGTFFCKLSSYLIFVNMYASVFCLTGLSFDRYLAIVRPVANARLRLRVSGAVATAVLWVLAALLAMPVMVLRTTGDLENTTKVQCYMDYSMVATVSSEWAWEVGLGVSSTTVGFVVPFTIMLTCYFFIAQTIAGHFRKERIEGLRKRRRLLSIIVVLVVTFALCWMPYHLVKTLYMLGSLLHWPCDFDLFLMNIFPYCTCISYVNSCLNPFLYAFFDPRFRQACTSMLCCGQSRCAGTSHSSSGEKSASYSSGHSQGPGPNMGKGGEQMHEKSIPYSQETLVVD

For orientation: IC50 means the point on the concentration scale where inhibition reaches its midpoint. As to `O=C(Oc1coc(CSc2ccc(OC(F)(F)F)cc2)cc1=O)c1ccc(Cl)c([N+](=O)[O-])c1`, the IC50 entry is “inactive”.

As for `O=C(Oc1coc(CN2CCOCC2)cc1=O)c1ccc([N+](=O)[O-])cc1`, the concentration for half-maximal inhibition (IC50) was 16.4 µM.

For the molecule `COc1ccc(SCc2cc(=O)c(OC(=O)c3ccc(Cl)c([N+](=O)[O-])c3)co2)cc1`, the IC50 was 8.27 µM.

`O=C(Oc1coc(CN2CCOCC2)cc1=O)c1ccccc1`: the IC50 is > 79 µM (inactive).

With `Cc1cc(C)nc(SCc2cc(=O)c(OC(=O)c3ccc(-c4nccs4)cc3)co2)n1`, the IC50 is > 79 µM (inactive).

For the molecule `O=C(Oc1coc(CSc2ccc(Cl)cc2)cc1=O)c1ccc(Cl)c([N+](=O)[O-])c1`, the half-maximal inhibitory concentration (IC50) was 4.53 µM.

On to `Cc1ccc(SCc2cc(=O)c(OC(=O)c3ccc(Cl)c([N+](=O)[O-])c3)co2)cc1`, for which the IC50 was 12.8 µM.

As to `Cc1ccnc(SCc2cc(=O)c(NC(=O)c3ccc([N+](=O)[O-])cc3)co2)n1`, the IC50 is > 79 µM (inactive).
